# Measured values taken from ChEMBL document CHEMBL1138746, “Indolebutylamines as selective 5-HT(1A) agonists” (J Med Chem, 2004).
# Assays:
# [1] = Inhibition of 5-hydroxytryptamine 1D receptor
# [2] = Inhibition of 5-hydroxytryptamine 2A receptor
# [3] = Inhibition of 5-hydroxytryptamine 2C receptor
# [4] = target: T1, Adrenergic receptor alpha-1 (Homo sapiens, UniProt P35348+P25100+P35368); assay: Inhibition of Alpha-1 adrenergic receptor; type: protein assay
# T1 sequence (P35348 whole entry): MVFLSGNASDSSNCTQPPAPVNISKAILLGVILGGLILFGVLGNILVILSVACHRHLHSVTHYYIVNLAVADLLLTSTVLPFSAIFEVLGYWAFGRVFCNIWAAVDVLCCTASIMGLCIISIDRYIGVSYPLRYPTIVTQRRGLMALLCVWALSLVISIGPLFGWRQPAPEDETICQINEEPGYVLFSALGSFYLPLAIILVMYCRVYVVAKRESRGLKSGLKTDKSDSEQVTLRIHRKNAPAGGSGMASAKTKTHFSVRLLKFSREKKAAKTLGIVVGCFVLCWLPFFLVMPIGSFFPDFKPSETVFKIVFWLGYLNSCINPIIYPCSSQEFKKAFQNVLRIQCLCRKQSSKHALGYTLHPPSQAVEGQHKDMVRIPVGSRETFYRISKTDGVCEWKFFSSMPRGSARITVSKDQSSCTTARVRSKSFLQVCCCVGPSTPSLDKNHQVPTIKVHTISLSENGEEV
# T1 sequence (P25100 whole entry): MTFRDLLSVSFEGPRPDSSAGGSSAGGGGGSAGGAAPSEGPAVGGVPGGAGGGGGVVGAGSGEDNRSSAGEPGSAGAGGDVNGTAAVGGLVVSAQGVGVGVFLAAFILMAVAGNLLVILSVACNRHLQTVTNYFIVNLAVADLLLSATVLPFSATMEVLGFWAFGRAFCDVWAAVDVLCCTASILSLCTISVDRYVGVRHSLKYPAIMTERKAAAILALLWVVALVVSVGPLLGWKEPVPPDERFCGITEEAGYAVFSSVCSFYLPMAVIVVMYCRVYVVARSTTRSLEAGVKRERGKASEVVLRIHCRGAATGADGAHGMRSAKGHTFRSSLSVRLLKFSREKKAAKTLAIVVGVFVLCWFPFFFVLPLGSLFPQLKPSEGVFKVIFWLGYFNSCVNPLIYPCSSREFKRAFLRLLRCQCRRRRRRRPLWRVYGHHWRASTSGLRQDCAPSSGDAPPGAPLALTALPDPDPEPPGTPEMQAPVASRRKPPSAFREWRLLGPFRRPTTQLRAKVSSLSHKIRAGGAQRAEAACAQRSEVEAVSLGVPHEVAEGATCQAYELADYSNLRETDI
# T1 sequence (P35368 whole entry): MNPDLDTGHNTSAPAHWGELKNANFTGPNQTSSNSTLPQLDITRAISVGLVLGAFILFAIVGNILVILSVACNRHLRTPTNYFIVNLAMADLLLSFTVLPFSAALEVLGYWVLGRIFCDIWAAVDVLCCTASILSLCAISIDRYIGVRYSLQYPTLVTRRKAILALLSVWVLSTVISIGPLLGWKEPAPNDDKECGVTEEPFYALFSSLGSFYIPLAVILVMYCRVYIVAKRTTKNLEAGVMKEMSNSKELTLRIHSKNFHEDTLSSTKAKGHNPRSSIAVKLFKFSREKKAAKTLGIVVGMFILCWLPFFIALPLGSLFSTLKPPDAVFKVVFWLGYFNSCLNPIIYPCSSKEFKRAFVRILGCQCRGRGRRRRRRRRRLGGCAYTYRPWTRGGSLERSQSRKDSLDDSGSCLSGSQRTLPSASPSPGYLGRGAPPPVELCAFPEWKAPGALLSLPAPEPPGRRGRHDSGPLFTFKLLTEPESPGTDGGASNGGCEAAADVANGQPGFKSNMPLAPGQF
# [5] = target: T2, Adrenergic receptor alpha-2 (Homo sapiens, UniProt P08913+P18825+P18089); assay: Inhibition of Alpha-2 adrenergic receptor; type: protein assay
# T2 sequence (P08913 whole entry): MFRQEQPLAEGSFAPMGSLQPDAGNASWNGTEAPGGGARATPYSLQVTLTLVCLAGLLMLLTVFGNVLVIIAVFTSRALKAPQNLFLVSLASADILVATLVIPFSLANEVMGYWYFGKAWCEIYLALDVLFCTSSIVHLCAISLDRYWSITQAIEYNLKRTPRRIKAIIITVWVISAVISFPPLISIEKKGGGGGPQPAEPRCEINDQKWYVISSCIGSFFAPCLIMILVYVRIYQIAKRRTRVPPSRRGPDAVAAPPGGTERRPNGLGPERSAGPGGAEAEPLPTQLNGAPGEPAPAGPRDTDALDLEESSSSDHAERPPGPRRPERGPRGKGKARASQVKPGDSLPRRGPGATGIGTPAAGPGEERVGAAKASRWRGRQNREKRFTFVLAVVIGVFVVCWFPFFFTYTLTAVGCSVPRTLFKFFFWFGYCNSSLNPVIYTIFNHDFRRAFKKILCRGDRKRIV
# T2 sequence (P18825 whole entry): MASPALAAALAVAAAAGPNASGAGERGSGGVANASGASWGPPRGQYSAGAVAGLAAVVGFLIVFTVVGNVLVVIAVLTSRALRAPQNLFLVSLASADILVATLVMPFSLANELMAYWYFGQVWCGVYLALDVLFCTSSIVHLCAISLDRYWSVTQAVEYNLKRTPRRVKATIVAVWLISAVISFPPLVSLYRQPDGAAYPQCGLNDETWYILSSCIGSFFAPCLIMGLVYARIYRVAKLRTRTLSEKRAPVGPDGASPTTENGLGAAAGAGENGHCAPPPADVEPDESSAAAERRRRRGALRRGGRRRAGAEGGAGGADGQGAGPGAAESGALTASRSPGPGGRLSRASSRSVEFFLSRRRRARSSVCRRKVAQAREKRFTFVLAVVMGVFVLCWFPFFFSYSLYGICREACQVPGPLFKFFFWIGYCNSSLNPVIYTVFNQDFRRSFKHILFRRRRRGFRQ
# T2 sequence (P18089 whole entry): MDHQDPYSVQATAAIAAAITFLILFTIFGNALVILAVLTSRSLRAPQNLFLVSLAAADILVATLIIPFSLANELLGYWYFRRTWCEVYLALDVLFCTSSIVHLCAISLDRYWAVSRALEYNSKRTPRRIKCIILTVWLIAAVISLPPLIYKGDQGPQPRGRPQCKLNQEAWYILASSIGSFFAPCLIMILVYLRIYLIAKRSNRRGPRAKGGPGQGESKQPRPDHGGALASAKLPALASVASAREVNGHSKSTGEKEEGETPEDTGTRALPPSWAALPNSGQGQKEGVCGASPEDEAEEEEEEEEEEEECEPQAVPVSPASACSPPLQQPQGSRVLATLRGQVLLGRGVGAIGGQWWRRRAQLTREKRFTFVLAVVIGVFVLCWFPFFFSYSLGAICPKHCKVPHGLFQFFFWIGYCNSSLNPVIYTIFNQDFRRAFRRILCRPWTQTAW
# D(2) dopamine receptor = D(2) dopamine receptor (Rattus norvegicus, UniProt P61169); assay: Displacement of [3H]spiperone from dopamine D2 receptor of rat striatal membranes; type: cell membranes, Membrane
# D(2) dopamine receptor, sequence (P61169 whole entry): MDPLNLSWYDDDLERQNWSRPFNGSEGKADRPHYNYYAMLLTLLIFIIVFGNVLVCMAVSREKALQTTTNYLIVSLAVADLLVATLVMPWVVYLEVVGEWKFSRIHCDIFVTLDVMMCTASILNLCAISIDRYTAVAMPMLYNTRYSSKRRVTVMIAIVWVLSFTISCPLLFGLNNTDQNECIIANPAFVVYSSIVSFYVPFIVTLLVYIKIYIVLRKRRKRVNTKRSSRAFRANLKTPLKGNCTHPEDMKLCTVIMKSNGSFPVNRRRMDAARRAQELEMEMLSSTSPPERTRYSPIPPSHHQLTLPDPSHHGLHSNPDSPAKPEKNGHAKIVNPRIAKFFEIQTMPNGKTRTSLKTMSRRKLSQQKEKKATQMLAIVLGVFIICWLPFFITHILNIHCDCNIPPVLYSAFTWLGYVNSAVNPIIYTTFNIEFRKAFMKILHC
# In short: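 Rat striatal membranes (0.3–1.0 mg protein/mL) were incubated with 0.1 nM [3H]spiperone in Tris-HCl buffer (pH 7.1) containing 120 mmol/L NaCl, 5 mmol/L KCl, 1 mmol/L CaCl2, 1 mmol/L MgCl2 and 0.1% ascorbic acid, at 37 °C for 15 min. Bound ligand was separated by filtration with three ice-cold washes. Nonspecific binding was defined with 1 mmol/L (+)-butaclamol. IC50 (50% inhibition of binding) came from 5–10 concentrations, each in triplicate.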
# [6] = Inhibition of Histamine H1 receptor
# [7] = target: T3, 5-hydroxytryptamine receptor 1A (Rattus norvegicus, UniProt P19327); assay: Inhibition of 8-OH DPAT bindign to rat hydroxytryptamine 1A receptor in hippocampal membranes
# T3 sequence (P19327 whole entry): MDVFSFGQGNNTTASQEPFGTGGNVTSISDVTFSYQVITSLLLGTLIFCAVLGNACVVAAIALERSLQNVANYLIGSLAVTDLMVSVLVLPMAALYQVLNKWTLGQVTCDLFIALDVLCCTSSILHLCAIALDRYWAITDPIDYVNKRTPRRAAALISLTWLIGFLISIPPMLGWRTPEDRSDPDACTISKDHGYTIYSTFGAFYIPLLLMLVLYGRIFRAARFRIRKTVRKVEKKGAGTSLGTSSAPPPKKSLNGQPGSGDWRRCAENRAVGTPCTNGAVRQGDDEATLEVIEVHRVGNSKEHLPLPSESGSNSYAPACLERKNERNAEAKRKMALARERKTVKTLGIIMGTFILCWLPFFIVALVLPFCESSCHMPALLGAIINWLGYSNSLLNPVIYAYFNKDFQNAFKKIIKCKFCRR
# [8] = target: 5-hydroxytryptamine receptor 1A (Homo sapiens) (UniProt P08908); assay: Effective dose against 5-hydroxytryptamine 1A receptor
# 5-hydroxytryptamine receptor 1A (Homo sapiens), sequence (P08908 whole entry, looked up): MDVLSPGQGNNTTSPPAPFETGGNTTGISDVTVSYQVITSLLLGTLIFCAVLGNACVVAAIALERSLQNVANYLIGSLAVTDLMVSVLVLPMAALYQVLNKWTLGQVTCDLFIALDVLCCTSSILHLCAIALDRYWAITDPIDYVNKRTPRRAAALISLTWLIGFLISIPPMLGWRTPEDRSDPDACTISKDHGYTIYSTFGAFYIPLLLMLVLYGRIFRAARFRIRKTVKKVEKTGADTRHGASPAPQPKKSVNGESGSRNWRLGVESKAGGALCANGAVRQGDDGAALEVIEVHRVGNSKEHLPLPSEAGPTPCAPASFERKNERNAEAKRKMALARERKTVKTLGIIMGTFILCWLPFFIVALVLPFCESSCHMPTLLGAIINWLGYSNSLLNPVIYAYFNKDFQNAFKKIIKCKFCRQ
# [9] = target: 5-hydroxytryptamine receptor 1A (Homo sapiens) (UniProt P08908); assay: Effective dose against 5-HT1a receptor
# [10] = Inhibition of hydroxytryptamine 2C receptor
IC50 [1] [nM],IC50 [2] [nM],IC50 [3] [nM],IC50 [4] [nM],IC50 [5] [nM],IC50 (D(2) dopamine receptor) [nM],IC50 [6] [nM],IC50 [7] [nM],ED50 [8] [nM],ED50 [9] [nM],IC50 [10] [nM],SMILES
400,240,800,100,900,22,19,0.4,,,,NC(=O)c1ccc2[nH]cc(CCCCN3CCN(c4ccc5c(c4)OCO5)CC3)c2c1
,,,,,100,,0.5,0.07,,,NC(=O)c1ccc2[nH]cc(CCCCN3CCN(c4ccc5c(c4)CCCO5)CC3)c2c1
,,,,,> 850,,,,4.7,,NC(=O)c1ccc(N2CCN(CCCCc3c[nH]c4ccc(C(N)=O)cc34)CC2)cc1
> 10000,750,,1000,7000,420,41,,,,4000,COc1ccc(N2CCN(CCCCc3c[nH]c4ccc(OC)cc34)CC2)cc1
,220,,700,2000,140,1000,0.09,,,,COc1ccc(N2CCN(CCCCc3c[nH]c4ccc(C(N)=O)cc34)CC2)cc1
